The values below come from ChEMBL document CHEMBL1124433 (J Med Chem, 1989).

Assay [1] deals with DNA topoisomerase 1 (Bos taurus). Description: Concentration that produces 50% DNA cleavage mediated by DNA topoisomerase I; neg= negative is no enzyme mediated DNA cleavage at the highest conc tested at 50 uM.
The subject of assay [2] is L1210. Description: Concentration that inhibits the proliferation of L1210 cells by 50%. The assay is classed as functional, cell-based. The following applies: Mus musculus. The procedure, abridged: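 L1210 murine leukemia cells were incubated with drug at various concentrations for 60 min at 37 °C. Colonies were stained with tetrazolium and counted; cloning efficiency is 8-10%. IC50 is the drug concentration in the agar giving 50% fewer colonies.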

Assay [3] relates to L1210. Description: Protein associated single strand breaks, measured after cell lysis and proteinase K treatment at 2 uM concentration of the compound. The assay is classed as functional, Mus musculus. The procedure, abridged:
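L1210 cells exposed to drug for 1 h, then alkaline elution. Lysis followed by proteinase K treatment to score protein-associated single-strand breaks. Expressed as rad equivalents.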

Assay [4] concerns L1210. The experiment in a line: Non-protein associated single strand breaks, measured after cell lysis in the absence of proteinase K treatment at 2 uM concentration of the compound. The format is functional, Mus musculus. The procedure, abridged:
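L1210 cells exposed to drug for 1 h, then alkaline elution. Cells lysed without proteinase K treatment to score single-strand breaks not bound to protein. Expressed as rad equivalents.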

Assay [5] relates to DNA topoisomerase 1 (Bos taurus). Description: Concentration that produces 50% DNA cleavage mediated by topoisomerase I; neg= negative is no enzyme mediated DNA cleavage at the highest conc tested at 50 uM.
For assay [6] the test system is unchanged. The experiment in a line: Concentration that produces 50% DNA cleavage mediated by DNA topoisomerase I.
Assay [7] deals with L1210. The experiment in a line: Non-protein associated single strand breaks, measured after cell lysis in the absence of proteinase K treatment at 3.5 uM concentration of the compound. The format is functional, Mus musculus. In outline:
(§1)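 L1210 cells were exposed to compound for 1 h and DNA strand breaks were measured by alkaline elution, expressed as rad equivalents. Protein-associated breaks were read after cell lysis plus proteinase K treatment. Non-protein-associated breaks were read after lysis without proteinase K.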

Assay [8] deals with L1210. Description: Protein associated single strand breaks, measured after cell lysis and proteinase K treatment at 35 uM concentration of the compound. The format is functional, Mus musculus. In outline:
as §1

The test system of assay [9] is L1210. The experiment in a line: Non-protein associated single strand breaks, measured after cell lysis in the absence of proteinase K treatment at 35 uM concentration of the compound. The assay is classed as functional, Mus musculus. In outline: as §1
Assay [10] deals with L1210. The experiment in a line: Non-protein associated single strand breaks, measured after cell lysis in the absence of proteinase K treatment at 10 uM concentration of the compound. The format is functional, Mus musculus. In outline: as §1
Assay [11] deals with L1210. Description: Protein associated single strand breaks, measured after cell lysis and proteinase K treatment at 10 uM concentration of the compound. The assay is classed as functional, Mus musculus. The procedure, abridged: as §1
For assay [12], the system named is L1210. The experiment in a line: Protein associated single strand breaks, measured after cell lysis and proteinase K treatment at 20 uM concentration of the compound. The assay is classed as functional, Mus musculus. In outline: as §1
Assay [13] has as its system L1210. Description: Non-protein associated single strand breaks, measured after cell lysis in the absence of proteinase K treatment at 20 uM concentration of the compound. The assay is classed as functional, Mus musculus. The procedure, abridged: as §1

SMILES strings stand for the structures.

On to `CCC1OC(=O)c2c1cc1n(c2=O)Cc2cc3ccccc3nc2-1` (configuration not stated), for which the CC50 result in assay [1] is “Negative”. Also, the IC50 (as a rule, the point on the concentration scale where inhibition reaches its midpoint) in the assay on L1210 [2] is more than 5900 nM.

Consider `CC[C@@]1(O)C(=O)OCc2c1cc1n(c2=O)Cc2cc3ccccc3nc2-1` [CAMPTOTHECIN], for which the Radiation equivalent with L1210 [3] was 342; in the assay on L1210 [4], 240. In the assay with L1210 [2], this compound registered an IC50 of 14 nM.

As for `CCC1(O)OCc2c1cc1n(c2=O)Cc2cc3ccccc3nc2-1` (configuration not stated), the CC50 entry in assay [5] was “Negative”. In the assay with L1210 [2], this compound displayed an IC50 of more than 5900 nM.

On to `O=C1OCc2c1cc1n(c2=O)Cc2cc3ccccc3nc2-1`, for which, in [1], the CC50 result was “Negative”. The compound also registered an IC50 in the assay with L1210 [2] of more than 5900 nM.

Turning to `CC[C@@](O)(C(=O)NC(C)C)c1cc2n(c(=O)c1CO)Cc1cc3ccccc3nc1-2`, the CC50 in assay [6] was determined as 5000 nM.

As for `CC[C@@]1(O)C(=O)SCc2c1cc1n(c2=O)Cc2cc3ccccc3nc2-1`, in assay [5], the CC50 entry was “Negative”. In addition, in the assay on L1210 [2], the IC50 stood at 2900 nM.

For the compound `O=c1c2cocc2c(O)c2n1Cc1cc3ccccc3nc1-2`, the CC50 result in assay [1] is “Negative”. Moreover, the Radiation equivalent was 175 in the assay with L1210 [7], less than 100 with L1210 [8] and 1000 with L1210 [9]. In the assay with L1210 [2], this compound returned an IC50 of 92 nM.

With `CC[C@@]1(OC(C)=O)C(=O)OCc2c1cc1n(c2=O)Cc2cc3ccccc3nc2-1`, the CC50 entry in [1] was “Negative”. The IC50 with L1210 [2] worked out at 390 nM.

On to `CC[C@@]1(O)C(=O)NCc2c1cc1n(c2=O)Cc2cc3ccccc3nc2-1`, for which the CC50 result in assay [1] was “Negative”. Besides, the Radiation equivalent with L1210 [10] and in the assay with L1210 [11] was less than 100 in each case. Besides, in the assay on L1210 [2], the half-inhibitory concentration (IC50) is more than 2000 nM.

For the compound `CC[C@H]1C(=O)OCc2c1cc1n(c2=O)Cc2cc3ccccc3nc2-1`, the CC50 entry in assay [1] is “Negative”. In the assay on L1210 [2], this compound registered an IC50 of 590 nM.

For `CC[C@@](O)(C(=O)O)c1cc2n(c(=O)c1CO)Cc1cc3ccccc3nc1-2`, the CC50 in assay [6] is 900 nM. Moreover, the IC50 with L1210 [2] is 14 nM.

With `CC[C@]1(O)c2cc3n(c(=O)c2COC1O)Cc1cc2ccccc2nc1-3` (some centres not stated), the CC50 entry in assay [1] was “Negative”. Moreover, the Radiation equivalent with L1210 [10] and in the assay with L1210 [11] was less than 100 throughout. This compound also displayed an IC50 in the assay on L1210 [2] of 2700 nM.

Take `C=C1CC(CC)(c2cc3n(c(=O)c2C)Cc2cc4ccccc4nc2-3)OC1=O` (configuration not stated): the Radiation equivalent in the assay with L1210 [12] was less than 100; with L1210 [3] it was less than 100; with L1210 [13], 1360; in the assay with L1210 [4] it was less than 100. The CC50 result in assay [5] is “Negative”. The compound also yielded a concentration for half-maximal inhibition (IC50) in the assay with L1210 [2] of 94 nM.
